Measured values gathered from unrelated publications.
Target: Activin receptor type-1-like (ACVRL1, Homo sapiens, UniProt P37023)

Structure (SMILES)	effect on	method	concentration	remaining binding
C[C@@H](c1ccc(-n2cnc3c(N)ncnc32)cc1)N1CCc2nn(C)c(Cc3ccccc3)c2C1=O	binding	competition with immobilised ligand	0.1 µM	66%
C[C@@H]1CCN(c2nccc(-c3cnn4ncccc34)n2)C1	binding	–	1 µM	100%
CNC(=O)[C@@H]1CC[C@@H](n2c(-c3ccc4cnccc4c3)nc3ccc(C(=O)NCc4cccc(C(N)=O)c4)cc32)C1	binding	competition with immobilised ligand	1 µM	68%
CN(c1nccc(-c2cnn3ncccc23)n1)C1CC1	binding	–	1 µM	76%
O=C(c1ccc(Nc2ncc(Cl)c(-c3ccc(Cl)s3)n2)cc1)N1CCC(N2CCCC2)CC1	binding	competition with immobilised ligand	1 µM	100%
O=C(NCC1CCOCC1)c1n[nH]cc1NC(=O)c1c(F)cccc1F	binding	competition with immobilised ligand	1 µM	94%
N[C@@H]1CCN(c2nccc(-c3cnn4ncccc34)n2)C1	binding	–	1 µM	100%
Cc1cc(C)c(-n2ccn3nc(-c4cccnc4)cc23)cc1NC(=O)c1cc(C#N)cc(S(F)(F)(F)(F)F)c1	binding	competition with immobilised ligand	0.1 µM	78.9%
c1cncc(-c2cccc(Nc3nccc(NC4CCCCC4)n3)c2)c1	binding	competition with immobilised ligand	10 µM	52%
CS(=O)(=O)c1cc(C2(NC(=O)c3cncc4c3cnn4-c3ccc(F)cc3)CC2)ccn1	cell-free assay	competition with immobilised ligand	1 µM	100%
FC(F)(F)Oc1cccc(-c2cnc3ccc(-c4ccncc4)nn23)c1	cell-free assay	competition with immobilised ligand	5 µM	85%
CCCCN(CCCC)C(=O)CN1C[C@@H](c2cc(OC)c3c(c2)OCO3)[C@H](C(=O)O)[C@H]1CC(C)(C)CCC	cell-free assay	competition with immobilised ligand	1 µM	99.4%
COc1ncc2cc3ccccc3nc2c1C#N	binding	competition with immobilised ligand	5 µM	93%
COc1cc(-c2cn(C3CCc4c(F)cccc4N(CC(F)(F)F)C3=O)nn2)ccc1-n1cnc(C)c1 (stereo not shown)	cell-free assay	competition with immobilised ligand	1 µM	100%
O=C(NCCCN1CCOCC1)c1ccc(Nc2nccc(-c3cc4ccccc4s3)n2)cc1	binding	competition with immobilised ligand	1 µM	100%
CN(C)CC#Cc1ccc(OCCCc2sc(N3CCc4cccc(C(=O)Nc5nc6ccccc6s5)c4C3)nc2C(=O)O)c(F)c1	binding	competition with immobilised ligand	1 µM	82%
CN(C)c1ncc(F)c(-c2cnn3ncccc23)n1	binding	–	1 µM	100%
CC(=O)N1CCC(c2ccc(C(=O)NC3=NCCN3)cc2C(F)(F)F)CC1	binding	competition with immobilised ligand	1 µM	100%
CN(C)c1nccc(-c2cnc3ncccn23)n1	binding	–	1 µM	100%
CCN1CCN(Cc2ccc(C(=O)Nc3ccc(C)c(Oc4ccc5c(c4)CC(=O)N5)c3)cc2C(F)(F)F)CC1	binding	competition with immobilised ligand	1 µM	100%
O=C(c1ccc(Nc2ncc(Cl)c(-c3cc4ccccc4s3)n2)cc1)N1CCC(N2CCCC2)CC1	binding	competition with immobilised ligand	1 µM	100%
c1cnn2ncc(-c3ccnc(N4CCC45COC5)n3)c2c1	binding	–	1 µM	100%
